# Assay outcomes: PubChem, The Scripps Research Institute Molecular Screening Center
# Only some compounds are listed: those with a hit (about 3.3% of all), similar ones and a draw of the others.
# mABHD4 FP: ABHD4 inhibitors, primary screen, biochemical, fluorescence polarization, mouse. (Lyso)-N-acylphosphatidylethanolamine lipase (Mus musculus), Q8VD66. purified mABHD4, FP-Rh probe fluorescence polarization. inhibition, % at 8.92 µM. actives 0.54% (n = 370,000). AID 720543, 2013;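 active means inhibition exceeding the mean over every tested compound plus 3 SD, cut at about 30% in these data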;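 further: 0% = plate median of compound wells and 100% = S159A mutant with DMSO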
#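 Test system: mABHD4 protein; Read-out basis: % inhibition; Incubation: 45 min + 60 min at 25 °C; Repeats: single replicate; Technique: fluorescence polarization with parallel and perpendicular emission, 525/598 nm; Compound: 8.92 µM, single dose; Benchmarks: full inhibition S159A mutant plus DMSO, zero as sample-well median.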
# rCAG binder: binders of r(CAG) RNA repeats, primary screen, biochemical, fluorescence; r(CAG) RNA repeat, TO-PRO-1 dye displacement fluorescence; inhibition, % at 3 µM; actives 1.3% (n = 370,000); AID 651821, 2012;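 active means inhibition above the plate cutoff, the mean of all test compounds on that plate plus 3 SD, cut at about 35% in these data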;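 further: 0% = DMSO alone and 100% = 100 µM mitoxantrone as full dye displacement; higher means more dye released from RNA so lower well fluorescence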
# SIAE inh: human SIAE inhibitors, primary screen, biochemical, fluorescence polarization, FP-Rh probe, 1536-well HTS; Sialate O-acetylesterase (Homo sapiens), Q9HAT2; SIAE FP-Rh probe binding; inhibition, % at 9.66 µM; actives 0.69% (n = 370,000); AID 1053197, 2014;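 active means inhibition above a cutoff: mean of compounds within the control limits plus 3 SD of those, cut at about 17% in these data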;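 further: 0% = plate median of compound wells and 100% = probe without SIAE protein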
# Target sequence (Q9HAT2 whole entry, looked up): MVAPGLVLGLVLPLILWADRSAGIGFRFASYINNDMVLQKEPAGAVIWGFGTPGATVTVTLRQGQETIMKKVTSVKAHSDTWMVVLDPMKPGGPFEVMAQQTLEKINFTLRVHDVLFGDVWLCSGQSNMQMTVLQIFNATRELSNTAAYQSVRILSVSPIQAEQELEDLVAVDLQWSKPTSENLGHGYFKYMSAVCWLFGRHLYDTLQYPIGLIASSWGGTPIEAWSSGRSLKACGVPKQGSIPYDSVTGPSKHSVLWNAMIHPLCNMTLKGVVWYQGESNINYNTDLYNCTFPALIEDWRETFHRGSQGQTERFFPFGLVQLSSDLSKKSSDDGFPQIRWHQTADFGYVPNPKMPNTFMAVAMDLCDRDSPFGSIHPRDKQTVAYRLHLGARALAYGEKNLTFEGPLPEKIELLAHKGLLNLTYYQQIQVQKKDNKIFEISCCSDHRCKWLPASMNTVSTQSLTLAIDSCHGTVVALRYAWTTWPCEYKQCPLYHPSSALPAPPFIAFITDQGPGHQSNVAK
# HTRA1 inh: HTRA1 serine protease inhibitors, primary screen, biochemical, fluorescence polarization, HTS. inhibition, % at 5.96 µM. actives 0.5% (n = 340,000). recombinant HTRA1, FP-rhodamine activity-based probe. AID 504803, 2011. Q92743; in the data active means inhibition above about 36%;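 further: 0% = enzyme with DMSO and 100% = wells lacking enzyme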
# PRMT1 FP inh: PRMT1 methyltransferase inhibitors, primary screen, biochemical, fluorescence polarization | Protein arginine N-methyltransferase 1 (Homo sapiens), Q99873 | actives 1.3% (n = 370,000) | recombinant PRMT1, activity-based probe fluorescence polarization | inhibition, % at 2.79 µM;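 active means inhibition above about 21% made by adding two undisclosed values, limit read from the data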
# SIAE confirm: human SIAE inhibitors, retest, confirmation, biochemical, fluorescence polarization, FP-Rh probe, triplicate | SIAE FP-Rh activity-based probe | inhibition, % at 9.66 µM | shares compounds with SIAE inh | actives 13% (n = 2,300);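 active means mean inhibition of the replicates above the hit cutoff set in the primary screen, cut at about 17% in these data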;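 further: 0% = SIAE with DMSO and probe and 100% = probe without SIAE; inhibitors lower polarization as more probe stays unbound to SIAE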
# * = called active by the depositor; x = no result shown.
SMILES,mABHD4 FP,rCAG binder,SIAE inh,HTRA1 inh,PRMT1 FP inh,SIAE confirm
Cc1c(Cc2ccc3c(c2)OCO3)sc(NC(=O)c2ccccc2)c1C(N)=O,-10.8,15.6,-18.3,-10.2,14.3,x
O=C(N/N=C/C=C/c1ccco1)c1cccc([N+](=O)[O-])c1,13.9,17.0,17.2*,18.7,10.3,-5.5
O=C(COC(=O)c1ccccc1)NCCC1=CCCCC1,3.0,-3.7,4.0,-1.0,0.2,x
CSCC[C@H](NC(=O)[C@@H]1Cc2ccccc2CN1)C(=O)Nc1ccc2c(c1)OCO2,10.9,1.9,17.6*,19.9,2.3,1.0
CN=c1scc(C)n1/N=C/c1cc(Br)c(O)c(OC)c1,13.5,3.8,6.7,5.1,0.7,x
O=C(NC(=S)NNC(=O)c1cccs1)c1ccco1,11.8,0.5,19.2*,3.0,-0.9,2.6
CCOC(=O)C1=C(c2ccccc2)NC(N)=NC1c1ccc(OCc2ccc(Cl)cc2)c(OC)c1 (stereo not drawn),9.1,30.3,17.6*,-13.2,-7.0,17.4*
COc1ccc(/C=N/NC(=O)c2ccc(O)cc2)cc1CN1CCCc2ccccc21,-1.4,20.7,25.9*,-24.7,0.3,-3.7
CCOC(=O)CC1=C(C(=O)OCC)C(c2cccnc2)C(C#N)=C(N)O1 (stereo not drawn),2.8,-0.8,17.3*,-1.8,9.2,-0.8
CCN(CC)S(=O)(=O)c1ccc(O)c(C(=O)OCC(=O)N2CCCC2)c1,5.2,-1.3,-1.8,5.4,-2.9,x
CC(=O)NC(=S)Nc1ccc(NC(=S)NC(=O)/C=C/c2ccco2)cc1,-6.9,20.1,31.0*,-0.3,9.2,-27.9
COc1ccc(C#Cc2ccc(C3=CC(=O)CC(C)(C)C3=O)cc2)cc1,-2.1,5.4,-2.0,-10.4,0.3,x
CSCCC(NC(=O)c1ccco1)C(=O)N(C)CC(=O)Nc1ccccc1Br (stereo not drawn),-6.2,-4.7,5.0,0.9,0.2,x
COc1ccc(NS(=O)(=O)c2ccc3nc(COc4cccc5ccccc45)[nH]c3c2)cc1,-92.9,18.7,-126.5,-78.1,2.6,x
COc1ccc(/C=N/n2c(-c3ccccc3)n[nH]c2=S)cc1,4.7,11.0,21.9*,3.9,2.4,0.3
O=C(N/N=C/c1ccoc1)c1ccccc1O,7.8,4.5,19.2*,23.9,-1.3,15.7
CCCc1nc2ccc(C)cn2c1Cc1cccc(Cl)c1,-1.2,3.1,0.6,x,-0.1,x
O=C(Nc1cccc(-c2csc(Nc3ccccc3)n2)c1)c1cc([N+](=O)[O-])cc(C(F)(F)F)c1,-3.5,18.4,32.2*,-7.0,-0.1,12.3
O=C(NCc1ccccc1)N1CCN(CCO)CC1,4.2,-3.6,-7.7,7.9,2.6,x
COc1cc(CNCCN2CCOCC2)ccc1OCc1cccc(Cl)c1,2.2,-2.9,17.2*,8.8,-1.4,-5.8
CCOc1ccc(-n2c(C)cc(/C=N/NC(=O)C(N)=O)c2C)cc1,5.0,-1.9,19.6*,4.9,3.2,-0.8
Oc1nc(Nc2cccc(Cl)c2)sc1/C=C1\C=Nc2ccccc21,-5.7,55.3*,25.7*,-20.9,1.0,-19.1
C[C@H](CO)N1C[C@H](C)[C@@H](CN(C)S(=O)(=O)c2ccccc2)Oc2ccc(NC(=O)Nc3ccc4c(c3)OCO4)cc2C1=O,4.6,7.9,19.3*,7.7,-0.3,1.6
CS(=O)(=O)N1CCN(c2ccc(NC(=S)NC(=O)c3ccccc3[N+](=O)[O-])cc2)CC1,1.0,-0.2,20.4*,5.8,-1.3,-0.8
O=C(Nc1ccc(N2CCCC2)cc1)c1cccc(F)c1,9.2,14.3,17.6*,26.1,4.2,-0.8
SMILES,mABHD4 FP,rCAG binder,SIAE inh,HTRA1 inh,PRMT1 FP inh,SIAE confirm
O=C(Nc1cccc(C(F)(F)F)c1)c1cccc(NS(=O)(=O)c2ccc(Br)c(C(=O)O)c2)c1,-1.3,13.2,-17.5,-3.5,1.9,x
COc1ccc(NC(=O)Nc2nc(C(N)CC(C)C)cs2)cc1 (stereo not drawn),-1.3,27.6,10.2,x,3.2,x
CN(C)c1ccc(NC2=C([N+](=O)[O-])CS(=O)(=O)C2)cc1,29.2,24.6,18.0*,21.1,11.8,7.9
O=C(COC(=O)c1cccnc1)c1ccc(Cl)cc1,2.1,5.0,18.0*,-6.8,-1.0,-4.0
CS(=O)(=O)N1CCc2cc(C(=O)N3CCN(c4ccc(F)cc4)CC3)ccc21,6.1,-6.2,-3.8,-1.3,-3.9,x
COc1ccc(C(=O)C2(C(=O)Nc3cc(C)cc(C)c3)CC(c3ccccn3)=NO2)cc1 (stereo not drawn),-15.9,8.6,-3.4,x,-2.3,x
C[C@H](NC(=O)[C@@H]1Cc2ccccc2CN1)C(=O)Nc1ccc2c(c1)OCO2,1.8,1.1,5.0,11.9,-5.3,x
COc1cc([C@@H]2CC=C(C(=O)O)[C@H](c3ccc(F)cc3)N2S(=O)(=O)c2ccc(C)cc2)cc(OC)c1OC,16.2,29.5,-2.8,-0.8,-1.7,x
COc1cc(OC)c(OC)cc1/C=N/NC(=O)C[n+]1ccccc1,3.8,-2.1,48.7*,-0.9,-0.8,-2.5
COc1ccccc1N1CCN(C2CCCN(Cc3cccc(O)c3)C2)CC1 (stereo not drawn),4.3,-7.4,17.5*,-5.7,-4.9,5.1
N#Cc1ccccc1NCC(=O)N1CCN(S(=O)(=O)c2ccccc2)CC1,1.9,3.8,17.2*,-3.9,1.0,-0.4
CN(CC(=O)Nc1cccc(F)c1)C(=O)c1ccc(C2SCCS2)cc1,1.9,2.4,20.3*,-12.2,2.4,47.7*
Nc1[nH]c(C(=O)c2ccccc2)c(-c2ccc(Cl)cc2)c1C(=O)c1c[nH]c2ccc(Br)cc12,-35.2,25.3,-24.4,x,-4.2,x
COc1ccc(S(=O)(=O)Nc2cc3c4c(c2)CCN4C(=O)CC3)cc1,-5.0,-2.3,17.1*,-4.4,-1.6,4.6
Cc1cc2c(nc1C)CCCN2Cc1ccccc1C(F)(F)F,-13.9,3.2,-4.8,x,-2.0,x
CC(C)Nc1nnc(SCC(=O)Nc2ccc3c(c2)C(=O)c2ccccc2C3=O)s1,19.6,16.3,26.8*,20.7,1.3,-10.6
O=C(c1ccco1)N1CCN(CCCCN2C(=O)c3ccccc3C2=O)CC1,0.9,-5.2,4.5,-1.5,1.6,x
CC1=C(C(=O)N2CCOCC2)CC(CC(=O)NCc2ccco2)C(=O)N1CCC1=CCCCC1 (stereo not drawn),-1.0,0.6,-1.2,3.4,2.7,x
Cc1ccc(C(=O)NCC(c2ccco2)N2CCc3ccccc32)cc1 (stereo not drawn),0.9,-3.6,21.0*,1.1,-5.2,3.3
Cc1ccc(C(=O)Nc2ccc(C(=O)O)cc2NC(=O)c2ccc(C)cc2)cc1,5.9,21.5,-5.5,-4.6,-4.2,x
